# Test results published in ChEMBL document CHEMBL3425447, “Discovery of Orally Available Runt-Related Transcription Factor 3 (RUNX3) Modulators for Anticancer Chemotherapy by Epigenetic Activation and Protein Stabilization” (J Med Chem, 2015).
# Columns and labels:
# C2C12 = test: Induction of RUNX transcriptional activation in mouse C2C12-6xOSE2 cells at 1 uM after 24 hrs by luciferase reporter assay relative to FGF-2; type: functional
# Outline: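 C2C12-6xOSE stable cells grown in DMEM with 10% FBS at 37°C, 5% CO2. Seeded at 1 × 10^4 cells/well; next day treated with compound or FGF-2 (1 µM each). After 24 h, luciferase measured with Bright-Glo. Activity expressed as percent of the FGF-2 positive-control response.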
# MDA-MB-231 = test: Growth inhibition of human MDA-MB-231 cells after 5 days by sulforhodamine B assay; type: functional; details: MDA-MB-231, 120 h
# [1] = Growth inhibition of human NUGC3 cells after 5 days by sulforhodamine B assay; type: functional; details: NUGC-3, 120 h
# [2] = Growth inhibition of human HCT15 cells after 5 days by sulforhodamine B assay; type: functional; details: HCT-15, 120 h
# ACHN = test: Growth inhibition of human ACHN cells after 5 days by sulforhodamine B assay; type: functional; details: 120 h
# [3] = Growth inhibition of human PC3 cells after 5 days by sulforhodamine B assay; type: functional; details: PC-3, 120 h
# Histone deacetylase = test: Inhibition of HDAC in human HeLa cell nuclear extract using Fluor de Lys as substrate incubated with compound for 30 mins by microtiter-plate reading flourimeter analysis; type: protein assay
# NCI-H23 = test: Growth inhibition of human NCI-H23 cells after 5 days by sulforhodamine B assay; type: functional; details: NCI-H23, 120 h
# HEK293 [4] = test: Induction of myc-tagged RUNX3 acetylation in human HEK293 cells assessed as RUNX3 level at 1 uM after 24 hrs by immunoprecipitation analysis relative to TSA; type: functional
# Outline: (§1)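 HEK293 cells (DMEM, 10% FBS) transfected with myc-RUNX3 vector using Lipofectamine 2000. Next day treated at 1 µM for 24 h. Lysates (HEPES pH 7.5, NP-40 buffer) immunoprecipitated with anti-myc antibody and protein G beads at 4°C. Immunoprecipitates western-blotted with anti-acetylated lysine antibody; relative acetylated RUNX3 quantified.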
# [5] = Metabolic stability in mouse liver microsomes assessed as compound remaining at 1 uM after 30 mins by LC-ESI/MS/MS analysis in absence of NADPH; type: ADME; details: read-out: Stability
# Outline: (§2)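 Compound at 1 µM incubated in triplicate with pooled mouse liver microsomes (0.5 mg/ml final) in 0.1 M potassium phosphate, pH 7.4, at 37°C, with or without 1 mM NADPH. Reactions stopped at 0 and 30 min with ice-cold acetonitrile containing internal standard. After centrifugation, supernatant analyzed by LC-ESI/MS/MS; percent remaining from analyte/IS peak-area ratios. Buspirone served as positive control.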
# [6] = Metabolic stability in mouse liver microsomes assessed as compound remaining at 1 uM after 30 mins byLC-ESI/MS/MS analysis in presence of NADPH; type: ADME; details: read-out: Stability; outline: as §2
# HEK293 [7] = test: Induction of myc-tagged RUNX3 acetylation in human HEK293 cells assessed as acetylated RUNX3 level at 1 uM after 24 hrs by immunoprecipitation analysis relative to TSA; type: functional; outline: as §1
Structure (SMILES),Activity (C2C12),GI50 (MDA-MB-231),GI50 [1],GI50 [2],GI50 (ACHN),GI50 [3],IC50 (Histone deacetylase),GI50 (NCI-H23),fold change (FC) (HEK293 [4]),"remaining at 0.5 h, 1 µM [5]","remaining at 0.5 h, 1 µM [6]",fold change (FC) (HEK293 [7])
O=C(/C=C/c1cccn(CCc2ccccn2)c1=O)NO,26.7%,> 10000 nM,> 10000 nM,> 10000 nM,> 10000 nM,> 10000 nM,3940 nM,> 10000 nM,–,–,–,–
CC(C)(C)c1ccc(Cn2cccc(/C=C/C(=O)NO)c2=O)cc1,46.4%,2590 nM,1820 nM,2400 nM,2800 nM,3040 nM,90 nM,2810 nM,–,–,–,–
COc1cccc(Cn2cccc(/C=C/C(=O)NO)c2=O)c1,200%,3180 nM,1690 nM,2600 nM,1260 nM,1820 nM,150 nM,2690 nM,2,98.6%,61.5%,17
O=C(/C=C/c1cccn(Cc2ccccn2)c1=O)NO,35.6%,> 10000 nM,> 10000 nM,> 10000 nM,6440 nM,10200 nM,460 nM,> 10000 nM,–,–,–,–
CCOc1cccc(CCn2cccc(/C=C/C(=O)NO)c2=O)c1,76.9%,1740 nM,1420 nM,920 nM,940 nM,1340 nM,120 nM,1810 nM,–,–,–,–
O=C(/C=C/c1cccn(Cc2ccncc2)c1=O)NO,69.1%,4920 nM,9190 nM,> 10000 nM,9490 nM,9170 nM,420 nM,3010 nM,–,–,–,–
O=C(/C=C/c1cccn(Cc2ccccc2Br)c1=O)NO,86%,1590 nM,1660 nM,2400 nM,1530 nM,2880 nM,190 nM,2300 nM,–,–,–,–
O=C1CC2(CCCC2)CC(=O)N1CCCCN1CCN(c2ncccn2)CC1 [BUSPIRONE],–,–,–,–,–,–,–,–,–,101%,0.4%,–
O=C(CCCCCCC(=O)Nc1ccccc1)NO [VORINOSTAT],80.2%,–,–,–,–,–,–,–,–,–,–,–
O=C(/C=C/c1cccn(CCc2ccncc2)c1=O)NO,19.6%,> 10000 nM,> 10000 nM,> 10000 nM,> 10000 nM,> 10000 nM,> 10000 nM,> 10000 nM,–,–,–,–
O=C(/C=C/c1cccn(CCCc2cccnc2)c1=O)NO,30%,> 10000 nM,> 10000 nM,> 10000 nM,> 10000 nM,> 10000 nM,570 nM,5210 nM,–,–,–,–
COc1ccc(CCCn2cccc(/C=C/C(=O)NO)c2=O)cc1,97.6%,1360 nM,970 nM,900 nM,980 nM,1780 nM,140 nM,1310 nM,–,–,–,–
O=C(/C=C/c1cccn(Cc2ccc(Br)cc2)c1=O)NO,99.2%,2490 nM,2110 nM,4310 nM,1480 nM,1880 nM,100 nM,3000 nM,–,–,–,–
COc1cccc(CCn2cccc(/C=C/C(=O)NO)c2=O)c1,53.8%,6940 nM,2910 nM,> 10000 nM,2930 nM,5870 nM,70 nM,5060 nM,–,–,–,–
CC(C)(C)c1ccc(CCCn2cccc(/C=C/C(=O)NO)c2=O)cc1,34.4%,2230 nM,1310 nM,1420 nM,1830 nM,1480 nM,380 nM,1780 nM,–,–,–,–
O=C(/C=C/c1cccn(CCc2ccc(Br)cc2)c1=O)NO,53.5%,6390 nM,2830 nM,8600 nM,2140 nM,4840 nM,360 nM,3040 nM,–,–,–,–
O=C(/C=C/c1cccn(Cc2cccc(Br)c2)c1=O)NO,91.6%,3070 nM,2780 nM,2730 nM,3030 nM,4840 nM,380 nM,3040 nM,–,–,–,–
O=C(/C=C/c1cccn(CCc2cccc(Br)c2)c1=O)NO,74%,4900 nM,1990 nM,7290 nM,2000 nM,3580 nM,160 nM,3300 nM,–,–,–,–
CCc1ccccc1Cn1cccc(/C=C/C(=O)NO)c1=O,52.3%,6950 nM,5410 nM,3930 nM,3240 nM,5020 nM,230 nM,4960 nM,–,–,–,–
O=C(/C=C/c1cccn(Cc2cccnc2)c1=O)NO,32.3%,10000 nM,5940 nM,7510 nM,4160 nM,5330 nM,300 nM,6700 nM,–,–,–,–
CCc1ccc(CCCn2cccc(/C=C/C(=O)NO)c2=O)cc1,14.3%,2880 nM,1740 nM,1060 nM,1710 nM,1850 nM,310 nM,2150 nM,–,–,–,–
CCc1ccc(Cn2cccc(/C=C/C(=O)NO)c2=O)cc1,74.3%,3680 nM,1670 nM,1860 nM,1540 nM,2070 nM,100 nM,2350 nM,–,–,–,–
CC(C)(C)c1ccc(CCn2cccc(/C=C/C(=O)NO)c2=O)cc1,104.7%,840 nM,470 nM,710 nM,700 nM,500 nM,110 nM,910 nM,1.2,103%,28.3%,0.1
CCc1ccc(CCn2cccc(/C=C/C(=O)NO)c2=O)cc1,106%,720 nM,740 nM,690 nM,700 nM,530 nM,70 nM,690 nM,0.4,96.5%,11.1%,0.2
O=C(/C=C/c1cccn(CCCc2ccc(Br)cc2)c1=O)NO,53.8%,4380 nM,4020 nM,7450 nM,4190 nM,3970 nM,210 nM,4880 nM,–,–,–,–
O=C(/C=C/c1cccn(CCCc2ccccc2Br)c1=O)NO,162.8%,2890 nM,1500 nM,1580 nM,1920 nM,1860 nM,480 nM,1880 nM,–,–,24.2%,–
CCOc1ccccc1CCn1cccc(/C=C/C(=O)NO)c1=O,30.9%,3890 nM,3920 nM,6060 nM,3590 nM,4920 nM,320 nM,4920 nM,–,–,–,–
O=C(/C=C/c1cccn(CCCc2cccc(Br)c2)c1=O)NO,100.8%,1850 nM,1200 nM,1160 nM,740 nM,1260 nM,100 nM,1220 nM,0.7,96.7%,20.7%,0.4
CCOc1ccc(CCn2cccc(/C=C/C(=O)NO)c2=O)cc1,119.5%,2050 nM,1280 nM,1000 nM,2340 nM,140 nM,70 nM,1050 nM,0.8,105%,59.6%,0.2
COc1ccc(Cn2cccc(/C=C/C(=O)NO)c2=O)cc1,84.6%,6260 nM,3880 nM,4520 nM,4730 nM,4700 nM,380 nM,5300 nM,–,–,–,–
